In the array DNA melting data of Ke et al. (doi:10.1101/2024.01.08.574731):

Experiments:
[1] = folding enthalpy; higher = less favourable; fluorescence melt of hairpins on a sequencing array, two-state fit; conditions: sodium 0.088 M
Outline: (§1)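 Two-state fits, bootstrapped, provided melting temperature and folding enthalpy from Cy3 fluorescence normalised to pre-quench Cy3 and to control constructs. Library hairpins with annealed Cy3 and quencher oligos were imaged on a sequenced MiSeq flow cell in 50 mM Na-HEPES pH 8.0, 25 mM NaCl, at 2.5 °C intervals up to 60 °C. Four replicates were combined with inverse-variance weighting. A 9.35 °C upward shift was applied to fitted temperatures to match UV melts.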

[2] = melting temperature; fluorescence melt of hairpins on a sequencing array, two-state fit, raised by 9.35 °C to match UV melts; conditions: sodium 0.088 M
Outline: as §1

GCTCCCCGAAAGGGAAGC (((.(((....))).)))
folding enthalpy [1]: -34 kcal/mol
Tm [2]: 56.5 °C

GAGGCTGGAAACGGCCTC (((((.(....).)))))
folding enthalpy [1]: -46.4 kcal/mol
Tm [2]: 59.6 °C

GACGACGAAAGTCCTGTC ((((((....)))..)))
folding enthalpy [1]: -16.4 kcal/mol
Tm [2]: 31.4 °C

GGCGCAACGAAAGTTGCC (((..(((....))))))
folding enthalpy [1]: -8.29 kcal/mol
Tm [2]: 47 °C

GGGAGCGGAAACGCTCTC (.(((((....))))).)
folding enthalpy [1]: -14.5 kcal/mol
Tm [2]: 58.4 °C

GATCAGTTGCTGATC ((((((...))))))
folding enthalpy [1]: -34.1 kcal/mol
Tm [2]: 48.8 °C

GATCGGCTCACCGATC ((((((....))))))
folding enthalpy [1]: -38.8 kcal/mol
Tm [2]: 57.4 °C

GATCGCGGAAACGTGGTC ((.(.((....)).).))
folding enthalpy [1]: -26.7 kcal/mol
Tm [2]: 43.6 °C

GATCATGTAAATGATC ((((((....))))))
folding enthalpy [1]: -38.9 kcal/mol
Tm [2]: 56.6 °C

GTTAACGCGAAAGCGAAC (((..(((....))))))
folding enthalpy [1]: -8.96 kcal/mol
Tm [2]: 32.9 °C

GAGACAGCGAAAGCTCTC (((..(((....))))))
folding enthalpy [1]: -9.49 kcal/mol
Tm [2]: 45.5 °C

GTCGCTGGAAACAACGAC ((((.((....)).))))
folding enthalpy [1]: -38.5 kcal/mol
Tm [2]: 47.1 °C

GTTGACGGAAACGTTGAC ((..(((....)))..))
folding enthalpy [1]: -25.4 kcal/mol
Tm [2]: 37.5 °C

CGTACACGGAAACGTACG (((..(((....))))))
folding enthalpy [1]: -25.7 kcal/mol
Tm [2]: 40.8 °C

GGTGTCGAAAGACGCACC ((((((....)))..)))
folding enthalpy [1]: -13.6 kcal/mol
Tm [2]: 42.4 °C

GTCGGTGGAAACGTCGAC ((((..(....)..))))
folding enthalpy [1]: -19.7 kcal/mol
Tm [2]: 45.3 °C

GTTTTTGGAAACAAAGAC ((.((((....)))).))
folding enthalpy [1]: -24.5 kcal/mol
Tm [2]: 34 °C

GGGTGCGAAAGCAACCC ((((((....))).)))
folding enthalpy [1]: -18.9 kcal/mol
Tm [2]: 68.5 °C

GCGTATGGAAACATACGC (((((((....)))))))
folding enthalpy [1]: -37.7 kcal/mol
Tm [2]: 68.2 °C

GACATCGGAAACGACGTC (((.(((....))).)))
folding enthalpy [1]: -28 kcal/mol
Tm [2]: 43.3 °C

GGACATCGAAAGATCTCC (((.(((....))).)))
folding enthalpy [1]: -21.8 kcal/mol
Tm [2]: 32.6 °C

TCTGTGAAAACAGA (((((....)))))
folding enthalpy [1]: -17.6 kcal/mol
Tm [2]: 42.4 °C

GATCTTGGGAAAGATC ((((((....))))))
folding enthalpy [1]: -33.3 kcal/mol
Tm [2]: 49.1 °C

GCAATGGGAAACTGTTGC ((((..(....)..))))
folding enthalpy [1]: -27.7 kcal/mol
Tm [2]: 40.4 °C

GCGTGGGCGAAAGCCCGC (((..(((....))))))
folding enthalpy [1]: -9.77 kcal/mol
Tm [2]: 57.7 °C

GAGGGGGGAAACCCTCTC (((.(((....))).)))
folding enthalpy [1]: -27.6 kcal/mol
Tm [2]: 53.7 °C

GTGGGTCGAAAGACTCAC (((.(((....))).)))
folding enthalpy [1]: -40.4 kcal/mol
Tm [2]: 59 °C

GAATGCGAAAGCATTTTC ((((((....)))..)))
folding enthalpy [1]: -14.6 kcal/mol
Tm [2]: 49 °C

GTGGTCGAAAGACGGCAC ((((((....)))..)))
folding enthalpy [1]: -16.8 kcal/mol
Tm [2]: 38.5 °C

GATCGAGCGGTCGATC ((((((....))))))
folding enthalpy [1]: -45.7 kcal/mol
Tm [2]: 53 °C

GCATCGCGAAAGCGCAGC ((..(((....)))..))
folding enthalpy [1]: -12.6 kcal/mol
Tm [2]: 39.9 °C

GTCGGCGAAAGCCGGGAC ((((((....)))..)))
folding enthalpy [1]: -8.08 kcal/mol
Tm [2]: 44.1 °C

GTTAGGTCGAAAGACAAC (((..(((....))))))
folding enthalpy [1]: -11.1 kcal/mol
Tm [2]: 27.2 °C

GGAGAGTCGAAAGACTCC (((..(((....))))))
folding enthalpy [1]: -10.9 kcal/mol
Tm [2]: 46.6 °C

GATCAGTACCCTGATC ((((((....))))))
folding enthalpy [1]: -35.6 kcal/mol
Tm [2]: 49.4 °C
